KCC2 mod: KCC2 cotransporter modulators, thallium flux, primary screen, cell-based, HEK293 KCC2, FluoZin-2 fluorescence, MLSMR | hit rate 2.2% among 190,000 | B-score of Tl+ flux slope (higher = more flux/activation; lower = inhibition) at 10 µM | Solute carrier family 12 member 5 (Homo sapiens), Q9H2X9 | KCC2 cells, thallium flux FluoZin-2 fluorescence;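 active means thallium flux slope and its plate-corrected score both differing from the plate sample mean at a set confidence after two filtering rounds, in either direction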;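 further: slope of fluorescence scaled to starting intensity during 10 to 20 s after thallium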
KCNK9 inh: KCNK9 potassium channel inhibitors, primary screen, HEK293 cells, thallium flux | AID 488922, 2010 | hit rate 1.2% among 310,000 | FluxOR thallium flux fluorescence; active compounds read low | Potassium channel subfamily K member 9 (Homo sapiens), Q9NPC2 | B-score at 10 µM;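 active means ratio B-score over 3 SD below the library mean, with starting fluorescence within 5 SD of its mean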;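 further: negative B-score means less thallium flux so channel inhibition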
Target sequence (Q9NPC2 whole entry, looked up): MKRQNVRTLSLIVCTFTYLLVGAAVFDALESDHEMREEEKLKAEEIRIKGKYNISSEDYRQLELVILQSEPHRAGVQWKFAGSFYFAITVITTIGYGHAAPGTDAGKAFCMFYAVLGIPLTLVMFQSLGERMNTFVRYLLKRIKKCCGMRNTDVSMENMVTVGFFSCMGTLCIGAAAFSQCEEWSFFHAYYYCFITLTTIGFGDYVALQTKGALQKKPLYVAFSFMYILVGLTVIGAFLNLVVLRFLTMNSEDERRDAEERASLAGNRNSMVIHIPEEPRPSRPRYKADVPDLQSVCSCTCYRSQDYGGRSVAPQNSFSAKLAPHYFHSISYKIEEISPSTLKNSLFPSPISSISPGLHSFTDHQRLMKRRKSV
hERG rescue: hERG rescue from dofetilide block, primary screen, cell-based, CHO-hERG, FluxOR thallium flux, dofetilide IC70; hit rate 0.51% among 310,000; AID 1511, 2009; activation (rescue from dofetilide block), less the hit threshold, % at 10 µM; dofetilide IC70 present; Voltage-gated inwardly rectifying potassium channel KCNH2 (Homo sapiens), Q12809;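 active means activation above the mean of controls blocked by dofetilide plus 5 SD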;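 further: thallium influx through hERG after potassium depolarization seen as dye fluorescence rise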
KCNK3 block: human KCNK3 channel inhibitors, primary screen, CHO cells, FluxOR thallium flux, B-score. Potassium channel subfamily K member 3 (Homo sapiens), O14649. FluxOR fluorescence; active compounds read low. B-score at 10 µM. hit rate 0.84% among 340,000;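 active means B-score under library mean minus 4 SD, starting fluorescence ratio at most library mean plus 5 SD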;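 further: more negative B-score means stronger inhibition of thallium flux through KCNK3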
KCNQ1 block: inhibitors of human KCNQ1 channel, primary screen, cell-based, thallium flux, high-throughput; Potassium voltage-gated channel subfamily KQT member 1 (Homo sapiens), P51787; CHO-K1 KCNQ1, FluxOR thallium flux fluorescence; active compounds read high; B-score at 10 µM; hit rate 1.3% among 310,000;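 active means compounds whose thallium flux B-score, printed positive for inhibition, exceeds three library SD while starting fluorescence stays within three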;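 further: channel opened by potassium depolarization with thallium stimulus after 20 min compound exposure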
KCNQ1 pot: potentiators or activators of KCNQ1 channel, primary screen, cell-based, thallium flux, high-throughput | Potassium voltage-gated channel subfamily KQT member 1 (Homo sapiens), P51787 | AID 2648, 2010 | CHO-K1 KCNQ1, thallium flux FluxOR fluorescence; active compounds read high | hit rate 0.35% among 310,000 | B-score at 10 µM;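 active means fluorescence ratio B-score, a plate-corrected score, at least three library SD, with initial intensity B-score within 5 SD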
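assay system = KCNQ1-transfected CHO-K1 cells | medium = assay buffer with matched DMSO | probe or stimulus = depolarizing K+/Tl+ stimulus, K2SO4 and Tl2SO4 each 12.5 mM in 5x stock | dosing = single dose | incubation = dye 90 min, compound 20 min, room temperature | detection = kinetic FluxOR fluorescence, 10 s baseline plus 110 s post-stimulus | evaluation = ratio B score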
KCNK9 inh conf: KCNK9 potassium channel inhibitors, confirmation, HEK293 cells, thallium flux, duplicate | shares compounds with KCNK9 inh | FluxOR thallium flux fluorescence | inhibition, % at 10 µM | hit rate 43% among 4,900;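 active means thallium signal inhibited by more than 5 SD of the compound-free buffer control wells, on both duplicate plates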
Kir2-1 spec: mouse Kir2.1 channel inhibition, confirmation, selectivity assay for KCNK9 modulator project, cell-based, HEK293, thallium flux; shares compounds with KCNK9 inh; Kir2.1 cells, FluxOR thallium flux fluorescence; inhibition, % at 10 µM; hit rate 4% among 4,900;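 active means thallium signal drop more than 5 SD beyond the mean of the no-compound control wells, seen in both duplicate plates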;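 further: signal is fluorescence rise after thallium addition divided by baseline fluorescence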
KCNK9 uninduced: thallium flux in non-induced HEK293 cells, confirmation, counter-screen for KCNK9 inhibitor project, cell-based, second counter screen, non-induced KCNK9-HEK293. shares compounds with KCNK9 inh. FluxOR thallium flux. inhibition, % at 10 µM. hit rate 40% among 4,900;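 active means thallium signal drop beyond 5 SD of the untreated control mean, on both duplicate plates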
Each line names hits and unclear results; the compound was inactive in the other large screens (follow-up assays come after a bar, where shown). Compounds with a hit are over-represented: about 4.1% of the library has one in this group of screens.

CC(C(=O)N1CCc2ccccc21)N1CCN(c2cccc(C(F)(F)F)c2)CC1 (stereo not drawn)	none (no result: KCC2 mod) | KCNK9 inh conf inactive | Kir2-1 spec inactive | KCNK9 uninduced inactive
CCOc1ccc(CCNC(=O)c2sc3nc4n(c(=O)c3c2C)CCC4)cc1	none (no result: KCC2 mod)
Cc1nn(CC(=O)N2CCC(C)CC2)c(=O)c2nn(-c3ccccc3)c(C)c12	none (no result: KCC2 mod)
CCN(CC)S(=O)(=O)c1ccc(N2CCOCC2)c(NC(=O)CC23CC4CC(CC(Br)(C4)C2)C3)c1	none | KCNK9 inh conf inactive | Kir2-1 spec inactive | KCNK9 uninduced inactive
Cn1cccc1/C=N/N1CCN(Cc2cccc3ccccc23)CC1	none | KCNK9 inh conf inactive | Kir2-1 spec inactive | KCNK9 uninduced inactive
CCOC(=O)c1cnn(-c2nc(CC)nc3sc4c(c23)CCC4)c1N	KCNK9 inh -10.2 (no result: KCC2 mod) | KCNK9 inh conf 36.0% | Kir2-1 spec inactive | KCNK9 uninduced inactive
CC(=O)c1ccc(OCCCCCCCOc2ccc(C(C)=O)cc2)cc1	KCNK9 inh -8.85 (no result: KCC2 mod) | KCNK9 inh conf inactive | Kir2-1 spec inactive | KCNK9 uninduced inactive
COc1ccc(CCN(C(=S)Nc2ccccc2)C2CC(=O)N(c3ccccc3)C2=O)cc1 (stereo not drawn)	none
O=C(CCl)N1CCN(S(=O)(=O)c2ccc3c(c2)CCC3)CC1	none (no result: KCC2 mod, KCNK9 inh, hERG rescue, KCNQ1 block, KCNQ1 pot)
Cc1cc(C)cc(Oc2nc(C(F)(F)F)nc3ccccc23)c1	none (no result: KCC2 mod) | KCNK9 inh conf inactive | Kir2-1 spec inactive | KCNK9 uninduced 24%
Cc1sc(NC(=O)CCl)c(C(=O)c2ccccc2)c1C	none (no result: KCC2 mod)
CCOC(=O)C1(CCc2ccccc2)CCN(Cc2cc(OC)c(OC)cc2OC)CC1	none (no result: KCC2 mod) | KCNK9 inh conf inactive | Kir2-1 spec inactive | KCNK9 uninduced inactive
C/C(=N\NC(=O)c1nn(C)cc1Cl)c1ccncc1	none
CC(NC(=O)c1ccc(CS(=O)(=O)c2cccc(C(F)(F)F)c2)o1)c1ccc2c(c1)OCCO2 (stereo not drawn)	none | KCNK9 inh conf inactive | Kir2-1 spec inactive | KCNK9 uninduced inactive
C=CCC1(CC=C)CCCN1C(=O)c1cc(COc2ccc(F)c(F)c2)on1	KCNQ1 block 10 (no result: KCC2 mod) | KCNK9 inh conf inactive | Kir2-1 spec inactive | KCNK9 uninduced inactive
CCc1ccc(N(CC)C(=O)c2ccc3c(Cl)c4c(nc3c2)CCC4)cc1	none | KCNK9 inh conf inactive | Kir2-1 spec inactive | KCNK9 uninduced 27%
CCOC(=O)Cc1c(C)nc2c(-c3ccccc3OC)c(C)nn2c1C	none | KCNK9 inh conf inactive | Kir2-1 spec inactive | KCNK9 uninduced inactive
CCOc1cc(/C=C(\C#N)C(=O)Nc2ccc(S(N)(=O)=O)cc2)ccc1OCCN1CCOCC1	none (no result: KCC2 mod)
CCn1c(C)c(C(C)=O)c(N2CCN(C(c3ccccc3)c3ccccc3)CC2)nc1=S	KCNK9 inh -9.1 | KCNK9 inh conf inactive | Kir2-1 spec inactive | KCNK9 uninduced inactive
COc1ccc(NC(=O)COC(=O)c2c3c(nc4ccccc24)CCCC3)cc1	none
O=C(CSc1nc2ccc(Nc3nc(N4CCOCC4)nc(N4CCOCC4)n3)cc2s1)Nc1ccccc1Cl	none (no result: KCC2 mod)
O=C(c1ccc2c(c1)OCO2)C1CCCN(C(=O)c2cnn(Cc3ccccc3)c2)C1 (stereo not drawn)	none (no result: KCC2 mod) | KCNK9 inh conf inactive | Kir2-1 spec inactive | KCNK9 uninduced inactive
